Test results taken from publication PMC9486128 (The Journal of Biological Chemistry, 2022).
Residue numbers refer to the chain shown, from its start. Several values for one entry are separate records, joined by “and”; a condition that tells them apart may be missing. Identical values can stand only once.

Legend:
[1] = target: T1, SmHDAC8 (Schistosoma mansoni, UniProt A5H660); experiment: SmHDAC8 enzymatic activity inhibition; assay type: biochemical; settings: for enhancement in potency toward SmHDAC8: NF2883 with respect to NF2453, NF2889 with respect to NF2452
T1 sequence (A5H660 1-440): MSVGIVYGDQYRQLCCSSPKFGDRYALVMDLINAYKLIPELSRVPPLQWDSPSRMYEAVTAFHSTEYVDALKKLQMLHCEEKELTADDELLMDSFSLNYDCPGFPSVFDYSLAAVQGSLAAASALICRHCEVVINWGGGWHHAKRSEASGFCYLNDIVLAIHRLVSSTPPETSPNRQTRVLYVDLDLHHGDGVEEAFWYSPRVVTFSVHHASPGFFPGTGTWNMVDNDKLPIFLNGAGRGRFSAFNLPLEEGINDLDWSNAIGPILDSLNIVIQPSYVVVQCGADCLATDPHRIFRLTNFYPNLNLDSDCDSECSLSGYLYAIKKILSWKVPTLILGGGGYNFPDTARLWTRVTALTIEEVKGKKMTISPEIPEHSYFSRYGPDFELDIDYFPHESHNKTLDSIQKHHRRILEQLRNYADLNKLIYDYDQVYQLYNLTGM

[2] = target: T2, hHDAC8 (Homo sapiens, UniProt Q9BY41); experiment: hHDAC8 enzymatic activity inhibition; assay type: biochemical; settings: for enhancement in potency toward hHDAC8: NF2883 with respect to NF2453, NF2889 with respect to NF2452
T2 sequence (Q9BY41 1-377): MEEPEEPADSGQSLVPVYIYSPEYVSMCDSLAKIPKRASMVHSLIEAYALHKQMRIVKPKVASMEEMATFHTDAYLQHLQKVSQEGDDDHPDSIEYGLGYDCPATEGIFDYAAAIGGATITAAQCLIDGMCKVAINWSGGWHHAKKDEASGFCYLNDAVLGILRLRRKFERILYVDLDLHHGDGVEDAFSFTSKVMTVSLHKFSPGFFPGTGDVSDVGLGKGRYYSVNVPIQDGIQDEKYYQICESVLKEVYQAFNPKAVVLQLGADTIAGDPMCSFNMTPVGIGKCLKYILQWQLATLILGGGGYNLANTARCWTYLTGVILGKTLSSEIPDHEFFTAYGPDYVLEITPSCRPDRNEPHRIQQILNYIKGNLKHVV

[3] = test system: S. mansoni larvae (schistosomula); experiment: ATP-based luminescence viability assay on schistosomula; assay type: cell-based, Schistosoma mansoni; settings: 72 h incubation, normalized to DMSO and gambogic acid 10 μM
How it was run: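 Schistosomula of a Puerto Rican strain were made by mechanical transformation of cercariae and purified on a Percoll gradient. They were exposed at 150 per well in phenol-red-free DMEM to test compound in DMSO for 72 h at 37 °C, 5% CO2. CellTiterGlo luminescence was read after 30 min. Three independent experiments were run. LD50 came from a variable-slope log(inhibitor) versus normalized response fit.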

[4] = test system: S. mansoni adult worm pairs; experiment: Adult worm pairs viability assay; assay type: cell-based, Schistosoma mansoni; settings: for reduction of adult worm pairs viability: day 7; for adult worm pairs viability: 24 h
How it was run: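 Five adult worm pairs per sample were held in complete DMEM. Test compound was added once at 10, 20 or 50 μM, with no medium addition or replacement, against a DMSO vehicle control. Worms were scored 0–3 daily under a stereomicroscope for 7 days. The sample score was the sum of worm scores divided by worm number, expressed as percent relative to DMSO. Three experiments were run.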

[5] = target: T1, SmHDAC8; experiment: Binding to SmHDAC8 by quenching of intrinsic fluorescence
How it was run: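 Recombinant His6-tagged SmHDAC8 was expressed in E. coli BL21(DE3) and used at 0.125 μM in 50 mM Tris pH 8.0, 150 mM KCl, 100 μM DTT. It was titrated with test compound from 1.6 nM to 125 μM, with 5 min stirred equilibration per addition at 25 °C. Intrinsic fluorescence quenching was read at 340 nm (excitation 280 nm), averaging 4–5 accumulations. Ki came from a quadratic 1:1 binding fit.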

[6] = test system: acetylation of lysine residues within histone proteins of S. mansoni adult worm pairs; experiment: Histone K-acetylation Western blot on adult worm pairs; assay type: cell-based, Schistosoma mansoni
How it was run: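 Ten adult worm pairs were treated 24 or 72 h with test compound at concentrations taken from viability curves. Positive controls were TSA 1 μM and a reference HDAC inhibitor 20 μM; DMSO was the negative control. Lysis buffer contained 5 mM sodium butyrate. Histone-enriched fractions were run on 15% SDS-PAGE and blotted with anti-acetyl-lysine (1:4000) and anti-α-tubulin (1:5000), with Ponceau calibration. Acetyl-lysine densitometry was normalized to tubulin, then to DMSO.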

[7] = target: T3, SmHDAC8 WT (Schistosoma mansoni, UniProt A5H660); experiment: Steady-state enzyme kinetics of SmHDAC8 with fixed inhibitor concentration; assay type: biochemical; settings: for type of inhibition of SmHDAC8: from steady-state kinetics and IC50 at different substrate concentrations
T3 sequence (A5H660 1-440): T1 sequence (A5H660 1-440)
How it was run: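 SmHDAC8 (0.425 μM) was preincubated 15 min at 25 °C with DMSO, 5 μM or 1 μM test compound. Timed aliquots were quenched with TSA/trypsin. Initial rates came from product versus time via standard curve and were fitted to Michaelis–Menten. Two to four independent experiments were run.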

[8] = target: T2, hHDAC8; experiment: Steady-state enzyme kinetics of hHDAC8 with fixed inhibitor concentration; assay type: biochemical; settings: for type of inhibition of hHDAC8: from steady-state kinetics
How it was run: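 Commercial recombinant human HDAC8 from the Fluor-de-Lys kit was run with varied Fluor-de-Lys acetylated peptide-AMC substrate. Reactions contained vehicle or a fixed test compound concentration. Steady-state parameters came from Michaelis–Menten nonlinear regression.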

[9] = target: T4, WT SmHDAC8 (Schistosoma mansoni, UniProt A5H660); experiment: Fluorescence emission spectra of WT SmHDAC8 with inhibitors; assay type: binding; settings: inhibitor 25 μM, excitation 280 and 298 nm
T4 sequence (A5H660 1-440): T1 sequence (A5H660 1-440)
How it was run: (§1)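 WT SmHDAC8 or the W198A mutant (made by site-directed mutagenesis and expressed in E. coli) was used at 0.125 μM in 10 mM Tris pH 8.0, 150 mM KCl, 5 mM DTT. Protein was preincubated 15 min at 25 °C with 25 μM test compound, with a DMSO reference and enzyme-free blanks. Emission spectra were recorded after 280 and 298 nm excitation, averaging 4–5 accumulations. Some runs included 2 mM Na/K-tartrate.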

[10] = target: T5, SmHDAC8 W198A mutant (Schistosoma mansoni, UniProt A5H660, W198A); experiment: Fluorescence emission spectra of SmHDAC8 W198A mutant with inhibitors; assay type: binding; settings: inhibitor 25 μM, excitation 280 and 298 nm
T5 sequence (A5H660 1-440 W198A): T1 sequence (A5H660 1-440) with W198A
How it was run: as §1

SMILES | enhancement in potency toward SmHDAC8 [1] | IC50 [2] | enhancement in potency toward hHDAC8 [2] | LD50 on schistosomula [3] | reduction of adult worm pairs viability ([4]; 10 μM) | reduction of adult worm pairs viability ([4]; 20 μM) | adult worm pairs viability ([4]; 50 μM) | Ki [5] | type of inhibition of SmHDAC8 [7] | type of inhibition of hHDAC8 [8] | fluorescence signal of WT SmHDAC8 with respect to control [9] | fluorescence signal of SmHDAC8 W198A mutant with respect to control [10] | other results
CN1CCC2(CC1)c1ccccc1N(Cc1ccc(C(=O)NO)s1)C2c1ccc(Cl)cc1 (stereo not drawn) [NF2883, 5-((2-(4-chlorophenyl)-1′-methylspiro[indoline-3,4′-piperidin]-1-yl)methyl)-N-hydroxythiophene-2-carboxamide] | about 20 fold | 160 ± 20 nM | about 20 fold | 26.2 ± 1.1 µM | 50% | almost complete death | immediate loss of viability | 130 ± 50 nM |  |  |  |  | 
CN1CCC2(CC1)c1ccccc1N(Cc1ccc(C(=O)NO)s1)C2c1cccc(Cl)c1 (stereo not drawn) [NF2889, 5-((2-(3-Chlorophenyl)-1′-methylspiro[indoline-3,4′-piperidin]-1-yl)methyl)-N-hydroxythiophene-2-carboxamide] | 6 fold | 1320 ± 70 nM | 2 fold | 26.2 ± 1.6 µM | 50% | almost complete death | immediate loss of viability | 600 ± 200 nM | mixed-type inhibition | competitive | quenched | no quenching | increase of lysine acetylation signal versus DMSO ([6]; 5 μM for 72 h): 11 fold; increase of lysine acetylation signal versus DMSO ([6]; 10 μM for 24 h): 6.5 fold; kcat ([7]; SmHDAC8 with 1 μM NF2889): 0.007 ± 0.003 s⁻¹; kcat ([8]; hHDAC8 with 2 μM NF2889): 0.011 ± 0.005 s⁻¹
O=C(NO)c1ccc(Cn2c3c(c4cc(Br)ccc42)SC(c2ccccc2)C3)s1 (stereo not drawn) [NF2886, 5-((7-Bromo-2-phenyl-2,3-dihydro-4H-thieno[3,2-b]indol-4-yl)methyl)-N-hydroxythiophene-2-carboxamide] |  | 3140 ± 570 nM |  | ~60 µM and 59.9 ± 4.9 µM | ineffective | ~50% |  | 9700 ± 7200 nM | competitive inhibitor | competitive | quenched | quenching | increase of IC50 with 150 μM substrate versus 50 μM ([1]; SmHDAC8): ~2 fold; reduction of adult worm pairs viability ([4]; 50 μM): ~50%; kcat ([7]; SmHDAC8 with 5 μM NF2886): 0.017 ± 0.003 s⁻¹; increment of KM versus vehicle ([7]; SmHDAC8 with 5 μM inhibitor): > 3 fold; kcat ([8]; hHDAC8 with 5 μM NF2886): 0.012 ± 0.004 s⁻¹
CC(/C=C/C(=O)NO)=C\[C@@H](C)C(=O)c1ccc(N(C)C)cc1 [TSA, Trichostatin A, reference compound] |  |  |  |  |  |  |  |  |  |  |  |  | increase of K-acetylation to tubulin ratio versus control ([6]; 1 μM, positive control): About 10 fold
